{"source": "ChEMBL document CHEMBL3616442", "about": "“Unconventional Knoevenagel-type indoles: Synthesis and cell-based studies for the identification of pro-apoptotic agents” (Eur J Med Chem, 2015)", "key": {"HL-60": {"tested_on": "HL-60", "test": "Induction of cell cycle arrest in human HL60 cells assessed as accumulation at G2/M phase after 18 hrs by propidium iodide staining based flow cytometric analysis", "assay_type": "functional", "procedure,_shortened": "(§1)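 Propidium iodide/RNase A flow cytometry of ethanol-fixed cells, 10,000 gated events at 488 nm; G2/M fraction measured after 18 h treatment (HL-60, MCF-7) or 24 h (K562); mean ± S.E.M. of three independent experiments.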"}, "K562": {"tested_on": "K562", "test": "Induction of cell cycle arrest in human K562 cells assessed as accumulation at G2/M phase after 24 hrs by propidium iodide staining based flow cytometric analysis", "assay_type": "functional", "procedure,_shortened": "as §1"}}, "data": [{"molecule": "COc1ccc(-c2[nH]c3ccccc3c2/C=C(\\C#N)S(=O)(=O)c2ccccc2)cc1", "values": [{"measurement": "Activity", "setting": "HL-60", "value": 47.3, "unit": "%"}, {"measurement": "Activity", "setting": "K562", "value": 42.4, "unit": "%"}]}]}
